Shown are actives, neighbours in structure and some others; about 5.6% of the full set was active somewhere.
UPR CHOP act = apoptotic UPR (CHOP) activation | CHO-CHOP luciferase reporter, luminescence; percent of tunicamycin response over DMSO baseline | actives 0.34% (n = 330,000) | AID 449763 | activation, % at 10 µM;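 active = at 10 µM dose, activation of 40% or more, normalized to positive control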;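 note: 100% = tunicamycin at 10 µg/mL and 0% = DMSO alone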
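System: CHO CHOP reporter cells. Amount: 500 cells per well. Buffer or medium: F12 medium, 10% FBS. Compound dosing: one dose, 10 µM in 0.5% DMSO. Incubation: 6 h compound exposure at 37 °C after overnight seeding. Technique: Steady-Glo luciferase luminescence. Benchmarks: tunicamycin and DMSO controls.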
MPTP block = inhibitors of mitochondrial permeability transition pore | isolated mouse mitochondria, Ca2+ swelling absorbance, 30 min | inhibition, % at 10 µM | AID 602449 | actives 1.4% (n = 360,000);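 active = inhibition of 50% or more, scaled per plate between neutral and stimulator controls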;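 note: 0% = DMSO wells given calcium and 100% = 1 mM EGTA wells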
UPR XBP1 act = adaptive UPR (XBP1) activation; CHO-XBP1 luciferase reporter, IRE1-XBP1 UPR activation, luminescence; percent of tunicamycin response, DMSO as zero; activation, % at 20 µM; actives 0.33% (n = 330,000); AID 463104;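 active = versus positive control, 20 µM dose yields 30% or more activation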;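 note: 100% = tunicamycin at 10 µg/mL and 0% = DMSO only wells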
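incubation = overnight seeding at 37 °C, 6 h compound treatment at 37 °C | assay system = CHO-XBP1 cells stably carrying IRE1-XBP1-driven luciferase reporter | input = 1000 cells per well | detection = luciferase luminescence | dosing = single point, 20 µM final compound, 1% DMSO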
CHOP inh = inhibitors of CHOP induction in ER stress response; inhibition, % at 10 µM; actives 3.8% (n = 220,000); CHO-K1 CHOP-promoter luciferase, tunicamycin-induced, 15-18 h;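 active = compounds that reduced the stress-induced luciferase reporter signal by more than about 70% of percent inhibition, limit read from the data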;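 note: 0% = tunicamycin plus vehicle and 100% = wells without tunicamycin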
NR3A LBD binder = modulates the human NR3A ligand-binding domain | actives 2.5% (n = 340,000) | NR3A LBD differential scanning fluorimetry, Tm shift; 0% = protein alone, 100% = glycine-bound protein | Tm shift relative to glycine control, % at 25 µM;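 active = melting temperature shift of at least 10% of the positive control shift, at one fixed dose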
aDG glyco act = increases alpha dystroglycan glycosylation. Pro5-aDG cells, alpha-DG glycosylation AlphaScreen (IIH6); 0% Pro5, 100% B10-LARGE cell signal. activation, % at 10 µM. actives 0.22% (n = 360,000). AID 624168;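 active = activation of at least 8% versus controls, or a plate z-score of at least 8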;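 note: Pro5 are CHO cells carrying HIG-tagged alpha-DG that lacks glycosylation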
Numbers without * were called inactive; x = no result shown.

SMILES | UPR CHOP act | MPTP block | UPR XBP1 act | CHOP inh | NR3A LBD binder | aDG glyco act
COc1ccc(NC(=O)CN(C)CC(=O)NCC(=O)Nc2ccc(F)cc2)cc1 | 2 | 2 | -2 | x | 2 | 0
Cc1noc(C)c1COc1ccc(C(=O)OCC(=O)c2ccc3c(c2)OCCO3)cc1 | 0 | -3 | 0 | 1 | 11* | 0
CCCCc1c(-c2ccccc2OC)ncn1CCc1cccc(Cl)c1 | x | 5 | x | x | x | 0
Cc1nn(-c2ccccc2)c(Cl)c1C(=O)N1CCN(c2ncnc3c2cnn3-c2ccccc2)CC1 | -5 | 21 | -12 | 92* | -1 | 0
O=C(COc1ccc(F)cc1)Nc1nc(-c2cccnc2)cs1 | x | 1 | x | x | x | 0
Cc1cc(C)c(C(=O)c2ccc(C(=O)N(C(C)C)C(C)C)cc2)c(C)c1 | -1 | 0 | -2 | 94* | -2 | 0
Cc1noc(C)c1CSCC(=O)Nc1ccccc1N1CCCC1 | x | 1 | x | x | -1 | 0
C=CCn1c(SCC(=O)NC(=O)NCc2ccco2)nc2sc(CC)cc2c1=O | 0 | 1 | -2 | 83* | 0 | 0
O=C(O)CC1CCCc2ccccc2C1O (stereo not given) | x | x | x | -35 | x | x
CC(C)C1C(c2ccccc2)N(C)C(c2ccccc2)CC1(O)c1ccccc1 (stereo not given) | 1 | 3 | 2 | 73* | -8 | 0
Cc1cccc(/C(N)=N/OC(=O)c2ccc(Cl)cc2Cl)c1 | 1 | 7 | -3 | 51 | -16 | 0
Nc1ccc(-c2cc(-c3cccc(N)c3)nc(-c3ccccc3)n2)cc1 | 0 | 1 | -2 | 11 | 22* | 0
Cc1ccc2nc(N3CCC(C(=O)O)CC3)nc(-c3ccccc3)c2c1 | -2 | -4 | 2 | -1 | 0 | 0
CNC1=C(N(C(C)=O)c2ccc(Br)cc2)C(=O)c2ccccc2C1=O | x | 2 | x | -13 | -2 | 8.7*
Cc1nc(SCC(=O)c2cc3ccccc3oc2=O)c(C#N)c(-c2ccccc2)c1C(=O)Nc1ccccc1 | 0 | 3 | -1 | 95* | 0 | 2
Cc1cc(Br)ccc1NC(=O)CNC(=O)Cn1ncc(Cl)c(Cl)c1=O | 23 | -1 | -8 | 106* | 0 | 0
Cc1cc(C)c(C)c(C(=O)CSc2nnc(-c3ccc4[nH]c(C)c(C)c4c3)o2)c1C | -1 | 2 | -1 | 71* | 4 | 0
O=C(CNCc1ccccn1)N1CCc2ccccc2C1 | 1 | 1 | 0 | -18 | -5 | 0
O=C(CC1SC(=O)N(c2ccccc2)C1=O)Nc1ccc(Cl)cc1 (stereo not given) | 0 | 7 | -2 | 4 | 22* | 0
CCCc1nc2ccccc2c(=O)n1CCc1ccccc1 | 3 | 0 | -1 | x | 2 | 0
CC1OC(OC2C(OC3C(O[C@H]4CC[C@]5(C)C6C=C[C@]78OC[C@@]9(CC[C@@H](C)[C@H](C)C97)[C@H](O)C[C@@]8(C)[C@]6(C)CC[C@H]5C4(C)C)OC(C)C(O)C3O)OC(CO)C(O)C2O)C(O)C(O)C1O (stereo not given in full) | x | x | x | 101* | x | x
CC(C)c1cc(C(=O)N2CCN(C(c3ccccc3)c3ccccc3)CC2)no1 | 0 | 0 | -5 | 82* | -3 | 0
CS(=O)(=O)N(CC(=O)N1CCCC1)C1CCCCC1 | x | 0 | x | x | x | -1
COc1cc(/C=N/NC(=O)c2cc3ccccc3[nH]2)ccc1O | 3 | 1 | -1 | x | 34* | 0
O=C(COC(=O)[C@H](Cc1c[nH]c2ccccc12)NC(=O)c1ccc(Cl)cc1)Nc1ccc2c(c1)OCO2 | 4 | 7 | 7 | 82* | 20* | 0
SMILES | UPR CHOP act | MPTP block | UPR XBP1 act | CHOP inh | NR3A LBD binder | aDG glyco act
Oc1ccc2ccccc2c1CNc1ccc(Br)cn1 | 4 | 3 | 6 | x | 25* | 0
Cc1csc(NC(=O)/C=C/c2ccc3c(c2)OCO3)n1 | 3 | 0 | -1 | -13 | -4 | 0
C[C@H](CO)N1C[C@H](C)[C@@H](CN(C)S(=O)(=O)c2cn(C)cn2)Oc2ccc(NC(=O)C3CCCCC3)cc2C1=O | -1 | 0 | -2 | x | 0 | 0
C/C(=N\NC(=O)Cc1ccc(Cl)cc1)c1cccnc1 | -1 | 1 | 0 | x | -2 | 0
COc1ccccc1NC(=O)Nc1ccc(Cl)c(S(=O)(=O)Nc2ccccc2OC)c1 | 3 | -3 | -1 | 56 | 11* | 0
Cc1[nH]c2c(ccc3cccnc32)c1C | 4 | -2 | 1 | 24 | -1 | 0
CCN1CCN(C(=O)C(C)Nc2ccc(OC)cc2OC)CC1 (stereo not given) | -2 | 0 | -2 | 6 | 0 | 0
CSCCC(C)N1CCC(Oc2ccc(C(=O)NCc3ccccn3)cc2)CC1 (stereo not given) | x | 0 | x | x | x | 0
CSc1nc2ccc3nc(NC(=O)c4ccc(Cl)s4)sc3c2s1 | 2 | 3 | 1 | 66 | 21* | 0
CC(C)C[C@@H](CN1CCCC1CN1C(=S)NC[C@@H]1Cc1ccc(O)cc1)N1C[C@H](Cc2ccc(O)cc2)N(CCc2ccccc2)C1=S (stereo not given in full) | x | 2 | x | x | 24* | 0
Cc1ccc(N2CC(=O)N(NC(=O)Nc3ccc(Cl)c(Cl)c3)CC2=O)cc1 | -2 | -3 | -3 | 17 | 13* | 0
O=C(CN(Cc1ccc(Cl)cc1)C(=O)CNS(=O)(=O)c1ccccc1)NCC1CCCO1 (stereo not given) | 2 | -1 | -2 | x | 1 | 0
O=C1C(=O)N(C2CCCC2)C(=O)N1Cc1c(F)cccc1Cl | 0 | -1 | -2 | 1 | 2 | 0
CC(C)(C)S(=O)N1Cc2cc(=O)n(Cc3ccccc3)c(CCO)c2[C@H]1CCO (stereo not given in full) | x | 0 | x | x | -1 | 1
CC(C)NC(=O)CN1CCN(Cc2nc(C(c3ccccc3)c3ccccc3)no2)CC1 | -2 | 0 | -2 | 4 | -2 | 0
CCOC(=O)c1ccc(Nc2cc(C)nc(-c3ccccc3O)n2)cc1 | 2 | 35 | 1 | -17 | 35* | 0
COc1ccc(NC(=O)Nc2nnc(C(C)(C)C)s2)cc1 | 5 | 13 | 2 | -9 | -8 | 0
CCOC(=O)CSc1c(-c2ccccc2)c2cc(Cl)ccc2[nH]c1=O | 4 | -8 | -2 | 91* | -7 | 0
CC(=O)Nc1ccc(NC(=O)c2cc(-c3ccc(C)c(C)c3O)n[nH]2)cc1 | 5 | 1 | 10 | x | 39* | 0
COC(=O)c1ccc(NC(=O)C(=O)N2CCN(C(=S)NCCc3ccccc3)CC2)cc1 | 2 | -1 | -2 | 37 | 15* | 0
COc1cccc(C(=O)Nc2sc3c(c2C#N)CCN(C(C)=O)C3)c1 | 0 | 17 | -1 | -28 | 0 | 0
Cc1ccc(C)n1-n1cnc2sc(-c3ccccc3)cc2c1=O | 1 | -1 | -2 | 79* | -20 | 0
CC1CCN(CC(=O)Nc2cccc(C(=O)Nc3cccc(C(F)(F)F)c3)c2)CC1 | -1 | 38 | -1 | 44 | -30 | 6
